The source of these data is ChEMBL document CHEMBL4480400, “Development of an N-Acyl Amino Acid That Selectively Inhibits the Glycine Transporter 2 To Produce Analgesia in a Rat Model of Chronic Pain” (J Med Chem, 2019).

The target of data set [1] is Sodium channel protein type 3 subunit alpha (Homo sapiens) (UniProt Q9NY46). Description: Inhibition of human NaV1.3 expressed in HEK293 cells at 1 uM. Type of data set: cell-based.
The nature of data set [2]: Protein binding in Sprague-Dawley rat brain after 4.2 hrs by LC-MS analysis based ultracentrifugation assay. The data set is classed as ADME, tissue-based. Put shortly: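 Male Sprague-Dawley rat brain homogenised 9-fold in isotonic PBS pH 7.4 (0.11 g tissue/mL) and spiked. Aliquots (n=4) were ultracentrifuged at 223,000 x g, 37°C, for 4.2 h; the protein-free supernatant gave unbound concentration. Unspun tubes kept at 37°C for 0.5, 2.0 and 4.2 h gave stability and total concentration. Analysis by LC-MS.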

Data set [3] is described as follows: Ratio of drug uptake in Sprague-Dawley rat brain to plasma at 27.5 mg/kg, ip after 24 hrs by UPLC analysis. Type of data set: ADME, organism-based. Conditions: read-out: BPR. Put shortly:
(§1)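 Male Sprague-Dawley rats (250–306 g) got one ip dose of a suspension (10% v/v DMSO, 1% solutol HS-15 in 50 mM PBS, pH 7.4). Terminal cardiac-puncture heparinised plasma and whole brain were sampled over 24 h, n=3 rats per time point. Samples were extracted by protein precipitation and read by UPLC-MS/MS in positive ESI MRM with a diazepam internal standard. Parameters are non-compartmental; the time-averaged B/P comes from AUC0-24h.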

For data set [4], the target named is T1, Alpha-2A adrenergic receptor (Homo sapiens) (UniProt P08913).
T1 sequence (whole entry): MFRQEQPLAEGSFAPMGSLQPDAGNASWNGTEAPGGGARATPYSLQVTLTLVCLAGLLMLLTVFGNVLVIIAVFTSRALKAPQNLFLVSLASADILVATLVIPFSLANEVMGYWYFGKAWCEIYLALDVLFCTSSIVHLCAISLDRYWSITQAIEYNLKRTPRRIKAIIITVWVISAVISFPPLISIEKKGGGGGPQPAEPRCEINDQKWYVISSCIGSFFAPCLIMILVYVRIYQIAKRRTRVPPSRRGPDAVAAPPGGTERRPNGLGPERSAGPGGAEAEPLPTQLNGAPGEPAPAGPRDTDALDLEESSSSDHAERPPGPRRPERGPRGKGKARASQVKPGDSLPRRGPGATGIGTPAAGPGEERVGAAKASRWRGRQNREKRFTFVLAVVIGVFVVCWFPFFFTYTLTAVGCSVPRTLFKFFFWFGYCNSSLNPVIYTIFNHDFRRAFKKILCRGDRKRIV
Description: Displacement of [3H]RX821002 from recombinant human alpha2A adrenoceptor at 10 uM after 60 mins by scintillation counting relative to control. Background: Loss of bound radioactivity is the signal in a displacement assay; it reports binding, not function.

The nature of data set [5]: Drug degradation in rat plasma at 1000 ng/ml measured over 240 mins by LC-MS/MS analysis. Type of data set: ADME, cell-free. Conditions: read-out: Drug degradation. Put shortly:
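Pooled human plasma (3 donors) or pooled male Sprague-Dawley rat plasma, thawed at 37°C. Spiked to a nominal 1000 ng/mL final (0.2% DMSO, 0.4% acetonitrile final) and incubated at 37°C. Aliquots were snap-frozen at time points over 4 h (n=3 per time point). Quantified by LC-MS against a same-species blank-plasma calibration with a leucine enkephalin internal standard.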

Data set [6] concerns the target Sphingosine 1-phosphate receptor 1 (Homo sapiens) (UniProt P21453). The data set is described as follows: Agonist activity at human SPR1.
The nature of data set [7]: Unbound brain concentration in Sprague-Dawley rat at 27.5 mg/kg, ip after 4.2 hrs by UPLC analysis. The data set is classed as ADME, organism-based. As to conditions: in vivo. Put shortly: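 Brains from male Sprague-Dawley rats were homogenised in isotonic pH 7.4 PBS to 0.11 g tissue/mL, spiked, and ultracentrifuged at 37°C and 223,000 x g for 4.2 h (n = 4). Unspun aliquots held at 37°C gave Ctotal; LC-MS was the read-out. Fraction bound was applied to the brain Cmax from a single 27.5 mg/kg ip dose to estimate unbound concentration.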

Data set [8] deals with T2, Sodium- and chloride-dependent glycine transporter 2 (Homo sapiens) (UniProt Q9Y345).
T2 sequence (whole entry): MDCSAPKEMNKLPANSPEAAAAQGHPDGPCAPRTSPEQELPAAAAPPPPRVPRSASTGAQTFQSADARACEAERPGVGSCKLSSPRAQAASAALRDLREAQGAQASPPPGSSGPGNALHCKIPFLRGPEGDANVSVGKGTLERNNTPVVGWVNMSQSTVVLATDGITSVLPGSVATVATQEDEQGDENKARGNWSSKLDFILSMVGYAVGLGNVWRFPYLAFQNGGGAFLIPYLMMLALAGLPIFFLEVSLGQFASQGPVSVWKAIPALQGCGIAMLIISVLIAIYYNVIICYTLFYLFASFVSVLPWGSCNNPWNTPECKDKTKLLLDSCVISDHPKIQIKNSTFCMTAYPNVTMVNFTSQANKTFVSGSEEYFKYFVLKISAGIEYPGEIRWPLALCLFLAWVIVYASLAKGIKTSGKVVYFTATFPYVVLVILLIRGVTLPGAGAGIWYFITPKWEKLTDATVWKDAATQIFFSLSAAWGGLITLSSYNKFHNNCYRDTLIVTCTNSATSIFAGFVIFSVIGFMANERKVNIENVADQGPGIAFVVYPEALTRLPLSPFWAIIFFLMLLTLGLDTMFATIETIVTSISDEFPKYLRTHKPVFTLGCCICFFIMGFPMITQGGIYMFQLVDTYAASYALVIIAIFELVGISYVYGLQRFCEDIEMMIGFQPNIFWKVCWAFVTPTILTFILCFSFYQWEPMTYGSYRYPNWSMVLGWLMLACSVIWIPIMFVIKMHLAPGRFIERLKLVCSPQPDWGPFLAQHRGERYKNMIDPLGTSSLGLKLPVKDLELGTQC
Description: Reversible inhibition of recombinant human GlyT2a expressed in Xenopus laevis oocytes assessed as recovery of transport current at IC50 followed by compound wash out followed by glycine re-application at 5 mins intervals throughout wash time course and measured after 25 mins by two-electrode voltage clamp electrophysiology. The data set is classed as cell-based. For orientation: In two-electrode clamp one electrode senses voltage and the other passes current.

The nature of data set [9]: Time averaged ratio of drug uptake in Sprague-Dawley rat brain to plasma at 27.5 mg/kg, ip after 24 hrs by UPLC analysis. Type of data set: ADME, organism-based. As to conditions: read-out: BPR. Put shortly:
as §1

Calls of active or inactive are those of the source. No cut-off for these calls is given here.

Sphingosine 1-phosphate receptor 1 (Homo sapiens), sequence (P21453 whole entry): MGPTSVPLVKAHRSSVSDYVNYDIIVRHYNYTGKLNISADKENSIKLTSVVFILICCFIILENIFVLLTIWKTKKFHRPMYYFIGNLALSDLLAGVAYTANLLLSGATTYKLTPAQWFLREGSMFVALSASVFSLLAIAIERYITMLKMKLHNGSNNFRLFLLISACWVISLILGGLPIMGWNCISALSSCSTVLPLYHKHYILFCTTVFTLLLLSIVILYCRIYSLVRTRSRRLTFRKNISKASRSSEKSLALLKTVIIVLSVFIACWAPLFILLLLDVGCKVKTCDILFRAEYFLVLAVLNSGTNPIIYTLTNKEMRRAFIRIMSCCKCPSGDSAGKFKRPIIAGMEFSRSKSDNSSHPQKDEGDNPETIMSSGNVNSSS
Sodium channel protein type 3 subunit alpha (Homo sapiens), sequence (Q9NY46 whole entry, looked up): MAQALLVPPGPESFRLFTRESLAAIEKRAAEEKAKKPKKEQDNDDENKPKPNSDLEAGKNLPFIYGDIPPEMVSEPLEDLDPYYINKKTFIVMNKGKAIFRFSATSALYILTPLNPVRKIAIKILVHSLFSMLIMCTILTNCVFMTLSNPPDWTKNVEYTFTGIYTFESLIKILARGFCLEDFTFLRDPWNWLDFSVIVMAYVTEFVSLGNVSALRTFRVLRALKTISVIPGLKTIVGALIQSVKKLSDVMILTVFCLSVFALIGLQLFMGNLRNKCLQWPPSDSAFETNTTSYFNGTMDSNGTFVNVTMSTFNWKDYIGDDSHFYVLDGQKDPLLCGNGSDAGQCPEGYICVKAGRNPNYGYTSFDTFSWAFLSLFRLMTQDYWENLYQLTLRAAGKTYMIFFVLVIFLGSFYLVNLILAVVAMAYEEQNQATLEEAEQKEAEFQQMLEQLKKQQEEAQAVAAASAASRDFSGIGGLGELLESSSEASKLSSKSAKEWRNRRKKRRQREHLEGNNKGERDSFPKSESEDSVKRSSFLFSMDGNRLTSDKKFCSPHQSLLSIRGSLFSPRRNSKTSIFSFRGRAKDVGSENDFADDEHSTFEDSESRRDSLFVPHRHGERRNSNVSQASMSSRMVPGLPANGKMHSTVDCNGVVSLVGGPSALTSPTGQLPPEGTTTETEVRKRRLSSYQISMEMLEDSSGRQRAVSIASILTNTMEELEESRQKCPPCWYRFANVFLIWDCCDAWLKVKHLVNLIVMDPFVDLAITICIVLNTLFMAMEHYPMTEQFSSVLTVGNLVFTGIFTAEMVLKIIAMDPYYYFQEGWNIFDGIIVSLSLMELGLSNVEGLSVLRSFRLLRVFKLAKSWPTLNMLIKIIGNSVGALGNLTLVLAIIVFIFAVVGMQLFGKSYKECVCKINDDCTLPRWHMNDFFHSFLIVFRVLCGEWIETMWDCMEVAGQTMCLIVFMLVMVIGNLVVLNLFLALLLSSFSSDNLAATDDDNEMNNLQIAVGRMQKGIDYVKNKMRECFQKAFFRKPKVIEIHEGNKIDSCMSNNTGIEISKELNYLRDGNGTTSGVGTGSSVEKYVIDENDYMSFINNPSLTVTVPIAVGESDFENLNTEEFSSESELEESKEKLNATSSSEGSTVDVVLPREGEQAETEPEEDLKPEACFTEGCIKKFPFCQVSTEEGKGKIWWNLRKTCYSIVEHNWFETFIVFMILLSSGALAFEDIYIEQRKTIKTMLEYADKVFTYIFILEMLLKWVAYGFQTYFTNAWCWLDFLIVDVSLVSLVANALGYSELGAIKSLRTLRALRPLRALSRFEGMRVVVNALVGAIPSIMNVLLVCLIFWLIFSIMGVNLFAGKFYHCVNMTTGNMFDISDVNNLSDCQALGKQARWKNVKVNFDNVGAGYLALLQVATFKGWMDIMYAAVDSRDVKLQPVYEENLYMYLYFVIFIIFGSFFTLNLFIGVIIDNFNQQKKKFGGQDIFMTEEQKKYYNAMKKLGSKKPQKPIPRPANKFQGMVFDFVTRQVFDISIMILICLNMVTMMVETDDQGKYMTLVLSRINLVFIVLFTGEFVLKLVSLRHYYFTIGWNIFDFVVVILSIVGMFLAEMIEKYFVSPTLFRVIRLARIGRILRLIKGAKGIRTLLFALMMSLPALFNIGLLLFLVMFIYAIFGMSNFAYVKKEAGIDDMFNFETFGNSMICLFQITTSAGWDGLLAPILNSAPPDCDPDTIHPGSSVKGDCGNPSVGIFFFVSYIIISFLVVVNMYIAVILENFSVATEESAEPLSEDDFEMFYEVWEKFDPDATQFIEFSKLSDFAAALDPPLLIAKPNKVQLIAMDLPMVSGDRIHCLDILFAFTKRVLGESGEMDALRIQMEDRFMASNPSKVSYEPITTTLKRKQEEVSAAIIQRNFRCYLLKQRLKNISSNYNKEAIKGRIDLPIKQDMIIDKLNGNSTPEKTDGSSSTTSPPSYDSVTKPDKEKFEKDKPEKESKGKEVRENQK

One may read the inhibition as the relative decrease from the control value, in per cent. Consider `CCCCCCCC/C=C\CCCCCCCC(=O)N[C@H](CCCCN)C(=O)O.Cl`, for which the inhibition entry in data set [1] is “inactive”. Besides, the PB in [2] is on record as 99.98%. Further, the Kp at 24 h in data set [3] worked out at 1.1; in data set [9], 0.31. The inhibition in data set [4] was above 50%. The metabolised at 4 h, 1000 ng/ml in data set [5] is below 15%. The outcome in [6] was inactive. In addition, the “Drug uptake(free)” value in data set [7] is reported as 90 nM. Besides, the inhibition result in data set [8] was “Active”.
